Activity calls are given as the source filed them. The calls are words filed in the database; no cut-off is given here.
Key:
Clostridioides difficile [1] = assay: Antibacterial activity against Clostridium difficile VPI 10463 infected in golden syrian hamster assessed as survival of the […] at 50 mg/kg/day administered 24 hrs after infection for 5 days measured after 7 days; type: functional, organism-based
Summary of the method: (§1)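 Treatment design in hamsters (10/group per cohort): clindamycin phosphate 10 mg/kg sc on day 0, gavage infection with VPI 10463 on day 1. Oral rifaximin, suspended in phosphate buffer pH 7.4 with 4.5‰ SDS, given daily by gavage from day 2 for five doses. Survival read at day 7, with Kaplan-Meier and log-rank analysis.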

Clostridioides difficile [2] = assay: Antibacterial activity against Clostridium difficile VPI 10463 infected in golden syrian hamster assessed as survival of the […] at 25 mg/kg/day administered 24 hrs after infection for 5 days measured after 28 days; type: functional, organism-based
Summary of the method: (§2)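 Relapse study: hamsters given clindamycin phosphate 10 mg/kg sc on day 0 and infected with VPI 10463 by gavage on day 1. Daily oral rifaximin by gavage in SDS/phosphate buffer vehicle on days 2–6. Animals followed about one month for recurrence, with Kaplan-Meier survival. Body weight tracked over time as % of initial weight.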

Clostridioides difficile [3] = assay: Antibacterial activity against Clostridium difficile VPI 10463 infected in golden syrian hamster assessed as survival of the […] at 50 mg/kg/day for 5 days measured after 7 days; type: functional
Summary of the method: (§3)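 Prevention design in hamsters (n = 10/group): clindamycin phosphate 10 mg/kg sc on day 0, oral gavage infection with C. difficile VPI 10463 on day 1. Rifaximin suspended in 0.1 M phosphate buffer pH 7.4 plus 4.5‰ SDS, given by gavage once daily from day 1 for 5 doses; vehicle and uninfected controls. Survivors sacrificed day 7. Weight change is % of initial body weight; non-survivors excluded.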

Clostridioides difficile [4] = assay: Antibacterial activity against Clostridium difficile VPI 10463 infected in golden syrian hamster assessed as survival of the […] at 100 mg/kg/day administered 24 hrs after infection for 5 days measured after 28 days; type: functional; summary of the method: as §2
Clostridioides difficile [5] = assay: Antibacterial activity against Clostridium difficile VPI 10463 infected in golden syrian hamster assessed as body weight loss at 50 mg/kg/day for 5 days measured after 7 days relative to initial body weight; type: functional; summary of the method: as §3
Clostridioides difficile [6] = assay: Antibacterial activity against Clostridium difficile VPI 10463 infected in golden syrian hamster assessed as survival of the […] at 50 mg/kg/day administered 24 hrs after infection for 5 days measured after 28 days; type: functional, organism-based; summary of the method: as §2
Clostridioides difficile [7] = assay: Antibacterial activity against Clostridium difficile VPI 10463 infected in golden syrian hamster assessed as survival of the […] at 25 mg/kg/day administered 24 hrs after infection for 5 days measured after 7 days; type: functional; summary of the method: as §1
Clostridioides difficile [8] = assay: Antibacterial activity against Clostridium difficile VPI 10463 infected in golden syrian hamster assessed as body weight loss at 25 mg/kg/day for 5 days measured after 7 days relative to initial body weight; type: functional; summary of the method: as §3
Clostridioides difficile [9] = assay: Antibacterial activity against Clostridium difficile VPI 10463 infected in golden syrian hamster assessed as survival of the […] at 100 mg/kg/day administered 24 hrs after infection for 5 days measured after 7 days; type: functional, organism-based; summary of the method: as §1
Clostridioides difficile [10] = assay: Antibacterial activity against Clostridium difficile VPI 10463 infected in golden syrian hamster assessed as body weight gain at 100 mg/kg/day for 5 days relative to initial body weight; type: functional; summary of the method: as §2
Clostridioides difficile [11] = assay: Antibacterial activity against Clostridium difficile VPI 10463 infected in golden syrian hamster assessed as survival of the […] at 100 mg/kg/day for 5 days measured after 7 days; type: functional; summary of the method: as §3
Clostridioides difficile [12] = assay: Antibacterial activity against Clostridium difficile VPI 10463 infected in golden syrian hamster assessed as body weight loss at 100 mg/kg/day for 5 days measured after 7 days relative to initial body weight; type: functional; summary of the method: as §3

Row | Compound | Activity (Clostridioides difficile [1]) | Activity (Clostridioides difficile [2]) | survival at 50 mg/kg/day (Clostridioides difficile [3]) | survival at 100 mg/kg/day (Clostridioides difficile [4]) | Activity (Clostridioides difficile [5]) | Activity (Clostridioides difficile [6]) | survival at 25 mg/kg/day (Clostridioides difficile [7]) | Activity (Clostridioides difficile [8]) | Activity (Clostridioides difficile [9]) | Activity (Clostridioides difficile [10]) | survival at 100 mg/kg/day (Clostridioides difficile [11]) | Activity (Clostridioides difficile [12])
1 | CN[C@H](CC(C)C)C(=O)N[C@H]1C(=O)N[C@@H](CC(N)=O)C(=O)N[C@H]2C(=O)N[C@H]3C(=O)N[C@H](C(=O)N[C@H](C(=O)O)c4cc(O)cc(O)c4-c4cc3ccc4O)[C@H](O)c3ccc(c(Cl)c3)Oc3cc2cc(c3O[C@@H]2O[C@H](CO)[C@@H](O)[C@H](O)[C@H]2O[C@H]2C[C@](C)(N)[C@H](O)[C@H](C)O2)Oc2ccc(cc2Cl)[C@H]1O [VANCOMYCIN] | Active | Active | 70% | 25% | -6.6% | Active | 80% |  |  |  |  | 
2 | CO[C@H]1/C=C/O[C@@]2(C)Oc3c(C)c(O)c4c(O)c(c5c(nc6cc(C)ccn65)c4c3C2=O)NC(=O)/C(C)=C\C=C\[C@H](C)[C@H](O)[C@@H](C)[C@@H](O)[C@@H](C)[C@H](OC(C)=O)[C@@H]1C [RIFAXIMIN] | Active | Active | 70% | 100% | -7.9% | Active |  | -8.4% | Active | 16.7% | 80% | -8.1%

— ChEMBL document CHEMBL1255283, “Comparative efficacies of rifaximin and vancomycin for treatment of Clostridium difficile-associated diarrhea and prevention of disease recurrence in hamsters” (2008)
